# Results published in ChEMBL document CHEMBL1146199, “Daptomycin susceptibility of unusual gram-positive bacteria: comparison of results obtained by the Etest and the broth microdilution method” (2007).
# Columns and labels:
# Type in all cases: functional
# Nocardia sp. [1] = experiment: Antimicrobial activity against Nocardia spp. by broth microdilution method
# How it was run: (§1)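 MIC by CLSI broth microdilution in Mueller-Hinton broth. Daptomycin testing used broth supplemented with calcium at physiological level (50 μg/ml). Vancomycin and linezolid were tested from standard powders. Control strains were S. aureus ATCC 29213 and Enterococcus faecalis 29212.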
# Nocardia brasiliensis [2] = experiment: Antimicrobial activity against Nocardis brasiliensis by broth microdilution method; how it was run: as §1
# Rhodococcus sp. [3] = experiment: Antimicrobial activity against Rhodococcus spp. by broth microdilution method; conditions: Rhodococcus sp. (in: high G+C Gram-positive bacteria); how it was run: as §1
# Pediococcus [4] = experiment: Antimicrobial activity against Pediococcus spp. by broth microdilution method; how it was run: as §1
# Listeria monocytogenes [5] = experiment: Antimicrobial activity against Listeria monocytogenes by broth microdilution method; how it was run: as §1
# Nocardia asteroides [6] = experiment: Antimicrobial activity against Nocardia asteroides by broth microdilution method; how it was run: as §1
# Leuconostoc [7] = experiment: Antimicrobial activity against Leuconostoc spp. by broth microdilution method; how it was run: as §1
# Nocardia sp. [8] = experiment: Antimicrobial activity against Nocardia spp. by Etest
# How it was run: (§2)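 Daptomycin MIC read from an Etest strip carrying a daptomycin-plus-calcium gradient, run per manufacturer's instructions. Each isolate was compared with its broth microdilution MIC (Mueller-Hinton broth, 50 μg/ml calcium). Agreement was defined as within 1 twofold dilution. Mean log2 difference was tested by one-sample t test.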
# Nocardia brasiliensis [9] = experiment: Antimicrobial activity against Nocardis brasiliensis by Etest; how it was run: as §2
# Listeria monocytogenes [10] = experiment: Antimicrobial activity against Listeria monocytogenes by Etest; how it was run: as §2
# Leuconostoc [11] = experiment: Antimicrobial activity against Leuconostac spp. by Etest; how it was run: as §2
# Nocardia asteroides [12] = experiment: Antimicrobial activity against Nocardia asteroids by Etest; how it was run: as §2
# Pediococcus [13] = experiment: Antimicrobial activity against Pediococcus spp. by Etest; how it was run: as §2
# Rhodococcus sp. [14] = experiment: Antimicrobial activity against Rhodococcus spp. by Etest; conditions: Rhodococcus sp. (in: high G+C Gram-positive bacteria); how it was run: as §2
MIC50 (Nocardia sp. [1]) [µg/mL],MIC90 (Nocardia sp. [1]) [µg/mL],MIC50 (Nocardia brasiliensis [2]) [µg/mL],MIC90 (Nocardia brasiliensis [2]) [µg/mL],MIC50 (Rhodococcus sp. [3]) [µg/mL],MIC90 (Rhodococcus sp. [3]) [µg/mL],MIC50 (Pediococcus [4]) [µg/mL],MIC90 (Pediococcus [4]) [µg/mL],MIC50 (Listeria monocytogenes [5]) [µg/mL],MIC90 (Listeria monocytogenes [5]) [µg/mL],MIC50 (Nocardia asteroides [6]) [µg/mL],MIC90 (Nocardia asteroides [6]) [µg/mL],MIC50 (Leuconostoc [7]) [µg/mL],MIC90 (Leuconostoc [7]) [µg/mL],SMILES,other results
> 64,> 64,> 64,> 64,> 64,> 64,0.25,0.5,4,4,> 64,> 64,0.12,0.25,CCCCCCCCCC(=O)N[C@@H](Cc1c[nH]c2ccccc12)C(=O)N[C@H](CC(N)=O)C(=O)N[C@@H](CC(=O)O)C(=O)N[C@@H]1C(=O)NCC(=O)N[C@@H](CCCN)C(=O)N[C@@H](CC(=O)O)C(=O)N[C@H](C)C(=O)N[C@@H](CC(=O)O)C(=O)NCC(=O)N[C@H](CO)C(=O)N[C@@H]([C@H](C)CC(=O)O)C(=O)N[C@@H](CC(=O)c2ccccc2N)C(=O)O[C@@H]1C,MIC50 (Nocardia sp. [8]): > 256 µg/mL; MIC90 (Nocardia sp. [8]): > 256 µg/mL; MIC50 (Nocardia brasiliensis [9]): > 256 µg/mL; MIC90 (Nocardia brasiliensis [9]): > 256 µg/mL; MIC50 (Listeria monocytogenes [10]): 3 µg/mL; MIC90 (Listeria monocytogenes [10]): 4 µg/mL; MIC50 (Leuconostoc [11]): 0.25 µg/mL; MIC90 (Leuconostoc [11]): 0.5 µg/mL; MIC50 (Nocardia asteroides [12]): > 256 µg/mL; MIC90 (Nocardia asteroides [12]): > 256 µg/mL; MIC50 (Pediococcus [13]): 0.25 µg/mL; MIC90 (Pediococcus [13]): 0.5 µg/mL; MIC50 (Rhodococcus sp. [14]): 96 µg/mL; MIC90 (Rhodococcus sp. [14]): > 256 µg/mL
4,4,8,8,1,2,2,4,2,2,4,4,4,4,CC(=O)NC[C@H]1CN(c2ccc(N3CCOCC3)c(F)c2)C(=O)O1 [LINEZOLID],

SMILES,MIC50 (Nocardia sp. [1]) [µg/mL],MIC90 (Nocardia sp. [1]) [µg/mL],MIC50 (Nocardia brasiliensis [2]) [µg/mL],MIC90 (Nocardia brasiliensis [2]) [µg/mL],MIC50 (Rhodococcus sp. [3]) [µg/mL],MIC90 (Rhodococcus sp. [3]) [µg/mL],MIC50 (Pediococcus [4]) [µg/mL],MIC90 (Pediococcus [4]) [µg/mL],MIC50 (Listeria monocytogenes [5]) [µg/mL],MIC90 (Listeria monocytogenes [5]) [µg/mL],MIC50 (Nocardia asteroides [6]) [µg/mL],MIC90 (Nocardia asteroides [6]) [µg/mL],MIC50 (Leuconostoc [7]) [µg/mL],MIC90 (Leuconostoc [7]) [µg/mL],other results
CN[C@H](CC(C)C)C(=O)N[C@H]1C(=O)N[C@@H](CC(N)=O)C(=O)N[C@H]2C(=O)N[C@H]3C(=O)N[C@H](C(=O)N[C@H](C(=O)O)c4cc(O)cc(O)c4-c4cc3ccc4O)[C@H](O)c3ccc(c(Cl)c3)Oc3cc2cc(c3O[C@@H]2O[C@H](CO)[C@@H](O)[C@H](O)[C@H]2O[C@H]2C[C@](C)(N)[C@H](O)[C@H](C)O2)Oc2ccc(cc2Cl)[C@H]1O [VANCOMYCIN],> 64,> 64,> 64,> 64,1,> 64,> 64,> 64,1,1,> 64,> 64,> 64,> 64,
